How the values were obtained:
Type in all cases: functional, cell-based
L1210 [1] = test: Growth inhibition in L1210 mouse Leukemia cells for a treatment time of 48 hr; conditions: L1210, 48 h
Outline: (§1)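 L1210 cells in exponential growth, 3–6 × 10^4/mL in Fischer's medium with 10% horse serum, 1% glutamine, 1% antibiotic–antimycotic. Drug added from ethanol dilutions (50 μL per 10 mL), exposure 2, 8, 24 or 48 h. Cells then spun down, resuspended in drug-free medium, counted 48 h after treatment start. IC50 read from percent-of-control count versus concentration plots.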

L1210 [2] = test: Growth inhibition in L1210 mouse Leukemia cells for a treatment time of 24 hr; conditions: L1210, 24 h; outline: as §1
L1210 [3] = test: Growth inhibition in L1210 mouse Leukemia cells for a treatment time of 2 hr; conditions: L1210, 2 h; outline: as §1
L1210 [4] = test: Growth inhibition in L1210 mouse Leukemia cells for a treatment time of 8 hr; conditions: L1210, 8 h; outline: as §1

| SMILES | IC50 (L1210 [1]) | IC50 (L1210 [2]) | IC50 (L1210 [3]) | IC50 (L1210 [4]) |
| --- | --- | --- | --- | --- |
| O=c1[nH]cc(F)c(=O)[nH]1 [FLUOROURACIL] | 125 nM | – | – | – |
| CN(CCBr)P(=O)(NCC1OC(n2cc(F)c(=O)[nH]c2=O)CC1O)OCc1ccc([N+](=O)[O-])o1 (stereo not given) | 34 nM | 108 nM | 1100 nM | 504 nM |

— ChEMBL document CHEMBL1133513, “Synthesis and biological activity of novel 5-fluoro-2'-deoxyuridine phosphoramidate prodrugs” (J Med Chem, 2000)
